We go through 2 compounds from ChEMBL document CHEMBL1275286, “Synthesis of the steroidal glycoside (25R)-3β,16β-diacetoxy-12,22-dioxo-5α-cholestan-26-yl β-D-glucopyranoside and its anti-cancer properties on cervicouterine HeLa, CaSki, and ViBo cells” (Eur J Med Chem, 2010).

As usually defined, the IC50 is the concentration needed to halve the response being measured. Low readings indicate higher potency, high ones lower potency.

Data set [1] deals with Ca-Ski. In words: Cytotoxicity against human CaSki cells assessed as LDH release at IC50 after 24 hrs by spectrophotometry. It is filed as functional. Summed up: (§1)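 7500 cells/well grown 24 h, then exposed for 24 h to the line's IC50 concentration or to ethanol (10 μL/mL). LDH in the supernatant read by INT-formazan at 500 nm, expressed against Triton X-100 lysis set as 100%. Mean ± S.D. of three independent experiments with three repetitions; Student's t-test.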

In data set [2] the test system is Ca-Ski. The data set is described as follows: Induction of apoptosis in human CaSki cells assessed as DNA fragmentation at IC50 after 24 hrs by TUNEL assay. It is filed as functional, cell-based. In a few lines: (§2)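 Cells on coverslips treated at IC50 for 24 h, with ethanol (10 μL/mL) as control. Fixed in 2% formaldehyde 20 min, permeabilized with 0.05% Triton X-100 for 5 min at 4 °C. TdT labeling with biotin-dUTP for 1 h at 37 °C, detected with rhodamine-streptavidin, DAPI counterstain. Fluorescence microscopy; representative of three independent assays.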

In data set [3] the test system is ViBo. In words: Induction of apoptosis in human ViBo cells assessed as DNA fragmentation at IC50 after 24 hrs by TUNEL assay. It is filed as functional, cell-based. Summed up:
as §2

The subject of data set [4] is HeLa. In words: Induction of apoptosis in human HeLa cells assessed as DNA fragmentation at IC50 after 24 hrs by TUNEL assay. Format: functional, cell-based. In a few lines:
as §2

In data set [5] the test system is ViBo. The data set is described as follows: Induction of apoptosis in human ViBo cells assessed as caspase 3 activation at 65 uM after 24 hrs by immunocytochemistry. Format: functional, cell-based. In a few lines: (§3)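 Seeded at […] in RPMI-1640 with 5% NCS for 24 h, then treated with 42 or 65 μM. Fixed in formaldehyde, permeabilized in 0.5% Triton X-100, blocked. Rabbit polyclonal anti-active caspase-3 (1:50), then FITC goat anti-rabbit (1:200), DAPI counterstain. Epifluorescence microscopy; representative of three independent assays.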

Data set [6] has as its system ViBo. The data set is described as follows: Induction of apoptosis in human ViBo cells assessed as caspase 3 activation at 42 uM after 24 hrs by immunocytochemistry. It is filed as functional, cell-based. In a few lines: as §3
For data set [7], the system named is Ca-Ski. In words: Induction of apoptosis in human CaSki cells assessed as caspase 3 activation at 42 uM after 24 hrs by immunocytochemistry. It is filed as functional, cell-based. Summed up:
as §3

The subject of data set [8] is Ca-Ski. In words: Induction of apoptosis in human CaSki cells assessed as caspase 3 activation at 65 uM after 24 hrs by immunocytochemistry. Format: functional, cell-based. Summed up:
as §3

The test system of data set [9] is HeLa. In words: Induction of apoptosis in human HeLa cells assessed as caspase 3 activation at 42 uM after 24 hrs by immunocytochemistry. Format: functional, cell-based. Summed up: as §3
Data set [10] deals with ViBo. In words: Induction of apoptosis in human ViBo cells assessed as chromatin condensation at 42 uM after 24 hrs by DAPI staining. It is filed as functional, cell-based.
Data set [11] deals with HeLa. The data set is described as follows: Induction of apoptosis in human HeLa cells assessed as caspase 3 activation at 65 uM after 24 hrs by immunocytochemistry. It is filed as functional, cell-based. In a few lines:
as §3

Data set [12] concerns HeLa. The data set is described as follows: Induction of apoptosis in human HeLa cells assessed as chromatin condensation at 65 uM after 24 hrs by DAPI staining. It is filed as functional, cell-based.
Data set [13] concerns Ca-Ski. In words: Induction of apoptosis in human CaSki cells assessed as chromatin condensation at 65 uM after 24 hrs by DAPI staining. Format: functional, cell-based.
Data set [14] in a line: Cell cycle arrest in human ViBo cells assessed as accumulation at G1 phase at 65 uM after 24 hrs by flow cytometry. Conditions: 42 uM, in the assay text read “at 42 uM” for “at 65 uM”. Format: functional, cell-based. Summed up:
(§4)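 Seeded at 10^5 cells/mL and grown 24 h, then exposed to 42 or 65 μM for 24 h, with ethanol as control. Harvested with versene, fixed and permeabilized in 50% methanol/PBS, treated with RNase (2.5 U/mL), stained with propidium iodide (0.2 μg/mL). Flow cytometry gave % DNA distribution by phase; Student's t-test versus ethanol.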
(In general: Flow cytometry measures light scatter and fluorescence of single cells or particles in a stream.)

The subject of data set [15] is Ca-Ski. In words: Cell cycle arrest in human CaSki cells assessed as accumulation at G2/M phase at 65 uM after 24 hrs by flow cytometry. Format: functional, cell-based. Summed up: as §4
The nature of data set [16]: Cell cycle arrest in human ViBo cells assessed as accumulation at G1 phase at 42 uM after 24 hrs by flow cytometry. Format: functional, cell-based. In a few lines: as §4
Data set [17] relates to HeLa. The data set is described as follows: Cell cycle arrest in human HeLa cells assessed as accumulation at S phase at 65 uM after 24 hrs by flow cytometry. Format: functional, cell-based. In a few lines: as §4
In data set [18] the test system is Ca-Ski. In words: Cell cycle arrest in human CaSki cells assessed as accumulation at G2/M phase at 42 uM after 24 hrs by flow cytometry. It is filed as functional, cell-based. The conditions noted are these: 65 uM, in the assay text read “at 65 uM” for “at 42 uM”. In a few lines:
as §4

For data set [19], the system named is HeLa. In words: Cell cycle arrest in human HeLa cells assessed as accumulation at S phase at 42 uM after 24 hrs by flow cytometry. Format: functional, cell-based. The conditions noted are these: 65 uM, in the assay text read “at 65 uM” for “at 42 uM”. In a few lines:
as §4

Data set [20] can be described thus: Cytotoxicity against human ViBo cells assessed as LDH release at IC50 after 24 hrs by spectrophotometry. It is filed as functional. In a few lines:
as §1
(In general: LDH leaks from cells whose membrane has failed.)

The test system of data set [21] is HeLa. The data set is described as follows: Cytotoxicity against human HeLa cells assessed as LDH release at IC50 after 24 hrs by spectrophotometry. It is filed as functional. Summed up: as §1
Data set [22] has as its system Ca-Ski. The data set is described as follows: Antiproliferative activity human CaSki cells after 24 hrs by crystal violet staining. It is filed as functional, cell-based. Summed up: (§5)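 Cells kept in RPMI-1640 with 5% newborn calf serum, 37 °C, 5% CO2, in exponential growth. 7500 cells/well seeded and grown 24 h, then exposed to a range of concentrations with ethanol as vehicle (1% in controls). Crystal violet staining after 24 h, absorbance at 590 nm; IC50 from dose–response curves.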

Data set [23] can be described thus: (§6) Antiproliferative activity human ViBo cells after 24 hrs by crystal violet staining. Format: functional, cell-based. Summed up:
as §5

The test system of data set [24] is ViBo. Described as §6. Format: functional, cell-based. Summed up: as §5
Data set [25] concerns HeLa. The data set is described as follows: Antiproliferative activity human HeLa cells after 24 hrs by crystal violet staining. Format: functional, cell-based. Summed up:
as §5

The nature of data set [26]: Antiproliferative activity non-tumor human cervical fibroblast at 65 uM after 24 hrs by crystal violet staining. Summed up: (§7)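 Primary fibroblasts from hysterectomy cervix explants of patients without malignant disease. Tissue digested with 0.05% trypsin at 37 °C, cultured in RPMI-1640 with 10% NCS, adherent cells subcultured. Exposed to 42 or 65 μM, with 1% ethanol in controls. Cell number by crystal violet staining.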

Data set [27] in a line: Antiproliferative activity non-tumor human cervical fibroblast at 42 uM after 24 hrs by crystal violet staining. Summed up:
as §7

The nature of data set [28]: Effect on enriched human lymphocyte proliferation at 42 uM after 72 hrs by CSFE staining. It is filed as cell-based. In a few lines:
(§8)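 PBMCs from healthy donors' heparinized blood isolated on a Hypaque gradient; adherent cells removed after 1 h. Labeled with 12 μM CFSE (final) for 15 min at room temperature, quenched with NCS, washed. Plated at 2×10^5 cells/well, unstimulated, PHA-stimulated or treated (42 or 65 μM), five replicates, 72 h at 37 °C.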

A short description of data set [29]: Effect on enriched human lymphocyte proliferation at 65 uM after 72 hrs by CSFE staining. Format: cell-based. In a few lines: as §8
Data set [30] is described as follows: Cytotoxicity against human lymphocytes assessed as LDH release at IC50 after 72 hrs by spectrophotometry. The conditions noted are these: lymphocyte.

SMILES strings stand for the structures. Active and inactive are the calls of the source. No cut-off for these calls is given here.

In the case of `CC(=O)O[C@H]1CC[C@@]2(C)[C@@H](CC[C@@H]3[C@@H]2CC(=O)[C@]2(C)[C@@H]([C@H](C)C(=O)CC[C@@H](C)CO)[C@@H](OC(C)=O)C[C@@H]32)C1`, in the data set on Ca-Ski [1], the Activity is 28%.
As to `CC(=O)O[C@H]1CC[C@@]2(C)[C@@H](CC[C@@H]3[C@@H]2CC(=O)[C@]2(C)[C@@H]([C@H](C)C(=O)CC[C@@H](C)CO[C@@H]4O[C@H](CO)[C@@H](O)[C@H](O)[C@H]4O)[C@@H](OC(C)=O)C[C@@H]32)C1`, the result with Ca-Ski [2], in the data set on ViBo [3], in the data set with HeLa [4], in the data set with ViBo [5], in the data set on ViBo [6] and in the data set on Ca-Ski [7] was Active. Further, the result in the data set with Ca-Ski [8], in the data set with HeLa [9], in the data set with ViBo [10], in the data set on HeLa [11], in the data set with HeLa [12] and in the data set with Ca-Ski [13] was Active. In addition, the result (in data set [14]; with Ca-Ski [15]; in data set [16]; in the data set with HeLa [17]; in the data set on Ca-Ski [18]; with HeLa [19]) was Active. Moreover, the Activity in the data set on Ca-Ski [1] was 17%; in data set [20], 3%; with HeLa [21], 13%; with Ca-Ski [22], “Dose-dependent effect”; in the data set on ViBo [24] it was “Dose-dependent effect”; in the data set with HeLa [25], “Dose-dependent effect”. Besides, the Activity is reported as less than 20% in data set [26]; less than 20% in [27]; 73.88% in data set [28]; 71.06% in [29]; “Non-toxic” in data set [30]. For the same compound, the IC50 was determined as 65 µM in the data set with Ca-Ski [22], 42 µM in [23] and 65 µM in the data set on HeLa [25].
